Test results as given in ChEMBL document CHEMBL2331322, “Synthesis and antimicrobial activity of some new benzo and naphthonitrile derivatives” (2013).
Values after ≈ are worked out from the molar mass of the structure shown.

Key:
Format in all cases: functional
Bacillus subtilis [1] = assay: Antimicrobial activity against Bacillus subtilis at 1 mg/mL after 24 hrs by agar disc diffusion method; conditions: read-out: DIZ
How it was run: (§1)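 Sterile 5 mm filter paper disks were impregnated with test solution in DMF (1 mg/mL) and placed on agar plates seeded with the test organism, in triplicate. Bacteria were incubated at 37 °C for 24 h and fungi for […] (so in the source). The read-out was the average inhibition zone diameter around the disks, in mm.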

Escherichia coli [2] = assay: Antimicrobial activity against Escherichia coli after 24 hrs by microdilution susceptibility test
How it was run: (§2)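 MIC was determined by broth microdilution, using Müller–Hinton broth for bacteria and Sabouraud liquid medium for fungi. Stocks were made in DMF and serially diluted twofold. Wells were inoculated at 10⁶ CFU/mL and plates incubated at 36 °C for 24–48 h, with controls included. Only compounds giving agar-diffusion zones >14 mm were tested.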

Botrytis fabae [3] = assay: Antimicrobial activity against Botrytis fabae at 1 mg/mL […] by agar disc diffusion method; conditions: read-out: DIZ
Pseudomonas aeruginosa [4] = assay: Antimicrobial activity against Pseudomonas aeruginosa after 24 hrs by microdilution susceptibility test; how it was run: as §2
Fusarium oxysporum [5] = assay: Antimicrobial activity against Fusarium oxysporum at 1 mg/mL after 48 hrs by agar disc diffusion method; conditions: read-out: DIZ; how it was run: as §1
Bacillus thuringiensis [6] = assay: Antimicrobial activity against Bacillus thuringiensis after 24 hrs by microdilution susceptibility test; how it was run: as §2
Fusarium oxysporum [7] = assay: Antimicrobial activity against Fusarium oxysporum after 48 hrs by microdilution susceptibility test; how it was run: as §2
Escherichia coli [8] = assay: Antimicrobial activity against Escherichia coli at 1 mg/mL after 24 hrs by agar disc diffusion method; conditions: read-out: DIZ; how it was run: as §1
Bacillus thuringiensis [9] = assay: Antimicrobial activity against Bacillus thuringiensis at 1 mg/mL after 24 hrs by agar disc diffusion method; conditions: read-out: DIZ; how it was run: as §1
Botrytis fabae [10] = assay: Antimicrobial activity against Botrytis fabae after 48 hrs by microdilution susceptibility test; how it was run: as §2
Pseudomonas aeruginosa [11] = assay: Antimicrobial activity against Pseudomonas aeruginosa at 1 mg/mL after 24 hrs by agar disc diffusion method; conditions: read-out: DIZ; how it was run: as §1
Bacillus subtilis [12] = assay: Antimicrobial activity against Bacillus subtilis after 24 hrs by microdilution susceptibility test; how it was run: as §2

MIC (Escherichia coli [2])	MIC (Pseudomonas aeruginosa [4])	MIC (Bacillus thuringiensis [6])	MIC (Fusarium oxysporum [7])	MIC (Botrytis fabae [10])	MIC (Bacillus subtilis [12])	Compound	zone of inhibition at 1000 µg/mL (Bacillus subtilis [1])	MBC (Escherichia coli [2])	zone of inhibition at 1000 µg/mL (Botrytis fabae [3])	zone of inhibition at 1000 µg/mL (Fusarium oxysporum [5])	zone of inhibition at 1000 µg/mL (Escherichia coli [8])	zone of inhibition at 1000 µg/mL (Bacillus thuringiensis [9])	zone of inhibition at 1000 µg/mL (Pseudomonas aeruginosa [11])	MBC (Bacillus subtilis [12])
50 µg/mL (≈ 169 µM)	50 µg/mL (≈ 169 µM)	25 µg/mL (≈ 84.5 µM)	25 µg/mL (≈ 84.5 µM)	50 µg/mL (≈ 169 µM)	25 µg/mL (≈ 84.5 µM)	N=c1[nH]c2nn(-c3ccc(Cl)cc3)nc2c2ccccc12	32 mm	200 µg/mL (≈ 676 µM)	15 mm	15 mm	15 mm	38 mm	19 mm	200 µg/mL (≈ 676 µM)
50 µg/mL (≈ 138 µM)	50 µg/mL (≈ 138 µM)	25 µg/mL (≈ 69 µM)	25 µg/mL (≈ 69 µM)	50 µg/mL (≈ 138 µM)	50 µg/mL (≈ 138 µM)	CCOC(=O)c1c2[nH]c(=N)c3ccccc3c2nn1-c1ccc(OC)cc1	40 mm	200 µg/mL (≈ 552 µM)	19 mm	38 mm	30 mm	37 mm	20 mm	200 µg/mL (≈ 552 µM)
12.5 µg/mL (≈ 41.8 µM)	25 µg/mL (≈ 83.7 µM)	12.5 µg/mL (≈ 41.8 µM)	25 µg/mL (≈ 83.7 µM)	12.5 µg/mL (≈ 41.8 µM)	6.25 µg/mL (≈ 20.9 µM)	N#Cc1ccccc1C(/N=N/c1ccc(Cl)cc1)C(N)=O (stereo unspecified)	38 mm	100 µg/mL (≈ 335 µM)	16 mm	16 mm	27 mm	33 mm	15 mm	50 µg/mL (≈ 167 µM)
50 µg/mL (≈ 172 µM)	50 µg/mL (≈ 172 µM)	50 µg/mL (≈ 172 µM)	25 µg/mL (≈ 85.8 µM)	25 µg/mL (≈ 85.8 µM)	50 µg/mL (≈ 172 µM)	COc1ccc(-n2nc3[nH]c(=N)c4ccccc4c3n2)cc1	33 mm	200 µg/mL (≈ 687 µM)	15 mm	19 mm	19 mm	35 mm	15 mm	200 µg/mL (≈ 687 µM)
100 µg/mL (≈ 306 µM)	100 µg/mL (≈ 306 µM)	100 µg/mL (≈ 306 µM)	50 µg/mL (≈ 153 µM)	100 µg/mL (≈ 306 µM)	100 µg/mL (≈ 306 µM)	COc1ccc(C2C(C#N)c3ccccc3C(=N)C2(C#N)C#N)cc1 (stereo unspecified)	15 mm	200 µg/mL (≈ 613 µM)	20 mm	19 mm	31 mm	18 mm	26 mm	200 µg/mL (≈ 613 µM)
50 µg/mL (≈ 180 µM)	12.5 µg/mL (≈ 44.9 µM)	50 µg/mL (≈ 180 µM)	25 µg/mL (≈ 89.8 µM)	25 µg/mL (≈ 89.8 µM)	25 µg/mL (≈ 89.8 µM)	Cc1ccc(/N=N/C(C(N)=O)c2ccccc2C#N)cc1 (stereo unspecified)	31 mm	200 µg/mL (≈ 719 µM)	20 mm	38 mm	15 mm	36 mm	16 mm	100 µg/mL (≈ 359 µM)
12.5 µg/mL (≈ 45.2 µM)	25 µg/mL (≈ 90.5 µM)	12.5 µg/mL (≈ 45.2 µM)	12.5 µg/mL (≈ 45.2 µM)	12.5 µg/mL (≈ 45.2 µM)	6.25 µg/mL (≈ 22.6 µM)	COc1ccc(/N=N/C(C#N)c2ccccc2C#N)cc1 (stereo unspecified)	39 mm	50 µg/mL (≈ 181 µM)	38 mm	37 mm	35 mm	36 mm	30 mm	100 µg/mL (≈ 362 µM)
50 µg/mL (≈ 182 µM)	50 µg/mL (≈ 182 µM)	50 µg/mL (≈ 182 µM)	50 µg/mL (≈ 182 µM)	50 µg/mL (≈ 182 µM)	50 µg/mL (≈ 182 µM)	Cc1ccc(-n2nc3[nH]c(=N)c4ccccc4c3n2)cc1	30 mm	200 µg/mL (≈ 726 µM)	20 mm	19 mm	15 mm	26 mm	15 mm	200 µg/mL (≈ 726 µM)
50 µg/mL (≈ 191 µM)	50 µg/mL (≈ 191 µM)	25 µg/mL (≈ 95.7 µM)	25 µg/mL (≈ 95.7 µM)	25 µg/mL (≈ 95.7 µM)	50 µg/mL (≈ 191 µM)	N=c1[nH]c2nn(-c3ccccc3)nc2c2ccccc12	33 mm	200 µg/mL (≈ 765 µM)	16 mm	20 mm	20 mm	37 mm	19 mm	200 µg/mL (≈ 765 µM)
12.5 µg/mL (≈ 42.5 µM)	25 µg/mL (≈ 84.9 µM)	12.5 µg/mL (≈ 42.5 µM)	25 µg/mL (≈ 84.9 µM)	50 µg/mL (≈ 170 µM)	25 µg/mL (≈ 84.9 µM)	COc1ccc(/N=N/C(C(N)=O)c2ccccc2C#N)cc1 (stereo unspecified)	32 mm	100 µg/mL (≈ 340 µM)	26 mm	16 mm	30 mm	19 mm	32 mm	100 µg/mL (≈ 340 µM)
100 µg/mL (≈ 378 µM)	100 µg/mL (≈ 378 µM)	50 µg/mL (≈ 189 µM)	100 µg/mL (≈ 378 µM)	100 µg/mL (≈ 378 µM)	50 µg/mL (≈ 189 µM)	N#C/C(=C\c1ccc(Cl)cc1)c1ccccc1C#N	21 mm	200 µg/mL (≈ 756 µM)	26 mm	15 mm	15 mm	20 mm	20 mm	200 µg/mL (≈ 756 µM)
25 µg/mL (≈ 102 µM)	12.5 µg/mL (≈ 50.8 µM)	25 µg/mL (≈ 102 µM)	12.5 µg/mL (≈ 50.8 µM)	12.5 µg/mL (≈ 50.8 µM)	12.5 µg/mL (≈ 50.8 µM)	N#Cc1ccccc1C(C#N)/N=N/c1ccccc1 (stereo unspecified)	37 mm	200 µg/mL (≈ 812 µM)	40 mm	38 mm	33 mm	30 mm	30 mm	100 µg/mL (≈ 406 µM)
50 µg/mL (≈ 132 µM)	50 µg/mL (≈ 132 µM)	25 µg/mL (≈ 66.2 µM)	25 µg/mL (≈ 66.2 µM)	50 µg/mL (≈ 132 µM)	25 µg/mL (≈ 66.2 µM)	CCOC(=O)c1c2[nH]c(=N)c3ccccc3c2nn1-c1ccc([N+](=O)[O-])cc1	38 mm	200 µg/mL (≈ 530 µM)	20 mm	19 mm	15 mm	37 mm	16 mm	200 µg/mL (≈ 530 µM)
100 µg/mL (≈ 302 µM)	100 µg/mL (≈ 302 µM)	50 µg/mL (≈ 151 µM)	50 µg/mL (≈ 151 µM)	50 µg/mL (≈ 151 µM)	50 µg/mL (≈ 151 µM)	N#CC1c2ccccc2C(=N)C(C#N)(C#N)C1c1ccc(Cl)cc1 (stereo unspecified)	20 mm	200 µg/mL (≈ 605 µM)	26 mm	20 mm	33 mm	33 mm	31 mm	200 µg/mL (≈ 605 µM)
